Published values pooled from the literature.
Target: Voltage-gated inwardly rectifying potassium channel KCNH2 (KCNH2, Homo sapiens, UniProt Q12809)

SMILES | read-out | action | technique | cell line | tested at | measurement | value
Ic1cccc2cnccc12 | ligand displacement |  | radioligand |  | 10 µM | inhibition | 31%
O=C(Cc1ccc(F)c(C(F)F)c1)N1CCN(c2ccc3nncn3n2)CC1 | ligand displacement |  | radioligand |  | 30 µM | inhibition | 38%
N=c1n(CCN2CCCCC2)c2ccccc2n1CC(O)c1cccc(Br)c1 (centres unmarked) | ion current | inhibitor | patch clamp | HEK293 | 10 µM | inhibition | 99%
Cc1nc2cnc(N)c(C#Cc3cncc(C(=O)Nc4ccc(CN5CCN(C)CC5)c(C(F)(F)F)c4)c3)c2nc1C | ion current | inhibitor |  |  |  | IC50 | 2.4 µM
O=C(Cc1ccc(F)c(CF)c1)N1CCN(c2ccc3nncn3n2)CC1 | ligand displacement |  | radioligand |  | 30 µM | inhibition | 23%
CCN(CC)CCNC(=O)C1CCN(c2ccc3nnc(-c4cccc(C)c4)n3n2)CC1 | ion current | inhibitor | patch clamp | HEK293 | 10 µM | inhibition | 58%
CNC(=O)[C@@]12C[C@@H]1[C@@H](n1cnc3c(NCCc4ccc(O)c(OC)c4)nc(C#Cc4ccc(Br)s4)nc31)[C@H](O)[C@@H]2O | ion current | inhibitor |  |  | 10 µM | inhibition | > 50%
CCc1cc(O)ccc1-c1ccc2c(-c3nc4c([nH]3)CN(C(C)C)[C@H](C(=O)N3CC(N(C)C)C3)C4)n[nH]c2c1 | ion current | inhibitor |  |  | 13 µM | inhibition | < 5%
CCN(Cc1ccccc1C(F)(F)F)C(=O)C1CCN(S(=O)(=O)c2ccc3[nH]ncc3c2)CC1 | ligand displacement |  | radioligand |  | 10 µM | inhibition | 18%
CNC(=O)[C@@]12C[C@@H]1[C@@H](n1cnc3c(NCCc4ccc(OC)c(OC)c4)nc(C#Cc4ccc(Cl)s4)nc31)[C@H](O)[C@@H]2O | ion current | inhibitor |  |  | 10 µM | inhibition | > 50%
COc1ncc(C)c(-c2ccc3c(c2)[nH]c(=O)c2cnn([C@H]4CCOC4)c23)c1C | ion current | inhibitor |  |  |  | IC50 | 4 µM
